Active and inactive are the calls of the source.
Tests used:
[1] = biological target: T1, Insulin-like growth factor 1 receptor (Homo sapiens, UniProt P08069); test: Inhibition of recombinant human N-terminal GST/His6-tagged IGF1R (M954 to C1367 residues) expressed in sf9 cells assessed as residual activity at 1 uM using Poly(Glu,Tyr)4:1 as substrate by filter binding assay relative to control
Method in brief: (§1)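 Single-point profiling at 1 μM in a 22-kinase panel, performed externally by ProQinase; activity read as residual percent of control.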

[2] = biological target: Serine/threonine-protein kinase Chk2 (Homo sapiens) (UniProt O96017); test: Inhibition of CHK2 (unknown origin) at 1 uM; method in brief: as §1
[3] = biological target: T1, Insulin-like growth factor 1 receptor; test: Inhibition of IGF1R phosphorylation at Tyr1161 residue in human MCF7 cells at 1 uM after 1 hr by Hoechst 33258 staining based immunohistochemical analysis; type: cell-based
Method in brief: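 MCF7 treated 1 h (test agent 1 μM; PI3K inhibitor 10 μM; 0.1% DMSO mock), fixed in 4% PFA 15 min, permeabilised/blocked, anti-p-IGF-1R Y1161 (1:200) overnight at 4 °C, Alexa 594 secondary 1 h, nuclei with Hoechst 33258 (1 μg/mL).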

[4] = biological target: T1, Insulin-like growth factor 1 receptor; test: Inhibition of IGF1R in human MDA-MB-231 cells assessed as reduction in Akt phosphorylation at Ser473 residue after 24 hrs by immunoblot analysis; type: cell-based
Method in brief: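 Cells in their medium with 10% FBS exposed to rising concentrations for 24 h; whole-cell lysates immunoblotted for p-Akt (S473) and total Akt; PI3K inhibitor at 10 μM as positive control.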

RPMI-8226 = test: Growth inhibition of human RPMI8226 cells incubated for 48 hrs by sulforhodamine B assay; type: functional, cell-based
OVCAR-3 = test: Growth inhibition of human OVCAR3 cells incubated for 48 hrs by sulforhodamine B assay; type: functional, cell-based
OVCAR-4 = test: Growth inhibition of human OVCAR4 cells incubated for 48 hrs by sulforhodamine B assay; type: functional, cell-based
SK-OV-3 = test: Growth inhibition of human SKOV3 cells incubated for 48 hrs by sulforhodamine B assay; type: functional, cell-based
SN12C = test: Growth inhibition of human SN12C cells incubated for 48 hrs by sulforhodamine B assay; type: functional, cell-based
MDA-MB-468 = test: Growth inhibition of human MDA-MB-468 cells incubated for 48 hrs by sulforhodamine B assay; type: functional, cell-based

T1 sequence (P08069 31-736 limits assumed): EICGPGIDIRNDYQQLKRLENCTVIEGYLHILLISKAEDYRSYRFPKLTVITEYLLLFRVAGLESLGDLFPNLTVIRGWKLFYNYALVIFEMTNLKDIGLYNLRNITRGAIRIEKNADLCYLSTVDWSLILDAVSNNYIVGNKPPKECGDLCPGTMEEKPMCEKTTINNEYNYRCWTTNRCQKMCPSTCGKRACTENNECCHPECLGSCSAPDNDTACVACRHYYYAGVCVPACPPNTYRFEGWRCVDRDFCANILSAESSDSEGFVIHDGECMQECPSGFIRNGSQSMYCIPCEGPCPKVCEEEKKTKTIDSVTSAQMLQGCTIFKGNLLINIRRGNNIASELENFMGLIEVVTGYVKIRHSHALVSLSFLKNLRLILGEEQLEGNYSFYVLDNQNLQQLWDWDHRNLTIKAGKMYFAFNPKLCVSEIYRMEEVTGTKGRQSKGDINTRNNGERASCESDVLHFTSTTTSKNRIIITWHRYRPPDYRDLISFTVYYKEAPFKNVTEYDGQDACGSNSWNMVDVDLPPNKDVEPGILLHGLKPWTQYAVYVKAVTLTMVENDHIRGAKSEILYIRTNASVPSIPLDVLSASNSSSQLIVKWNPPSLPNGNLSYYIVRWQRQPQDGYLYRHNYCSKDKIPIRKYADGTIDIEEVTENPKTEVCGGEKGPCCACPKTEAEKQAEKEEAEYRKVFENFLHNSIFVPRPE
T1 sequence (P08069 741-1367 limits assumed): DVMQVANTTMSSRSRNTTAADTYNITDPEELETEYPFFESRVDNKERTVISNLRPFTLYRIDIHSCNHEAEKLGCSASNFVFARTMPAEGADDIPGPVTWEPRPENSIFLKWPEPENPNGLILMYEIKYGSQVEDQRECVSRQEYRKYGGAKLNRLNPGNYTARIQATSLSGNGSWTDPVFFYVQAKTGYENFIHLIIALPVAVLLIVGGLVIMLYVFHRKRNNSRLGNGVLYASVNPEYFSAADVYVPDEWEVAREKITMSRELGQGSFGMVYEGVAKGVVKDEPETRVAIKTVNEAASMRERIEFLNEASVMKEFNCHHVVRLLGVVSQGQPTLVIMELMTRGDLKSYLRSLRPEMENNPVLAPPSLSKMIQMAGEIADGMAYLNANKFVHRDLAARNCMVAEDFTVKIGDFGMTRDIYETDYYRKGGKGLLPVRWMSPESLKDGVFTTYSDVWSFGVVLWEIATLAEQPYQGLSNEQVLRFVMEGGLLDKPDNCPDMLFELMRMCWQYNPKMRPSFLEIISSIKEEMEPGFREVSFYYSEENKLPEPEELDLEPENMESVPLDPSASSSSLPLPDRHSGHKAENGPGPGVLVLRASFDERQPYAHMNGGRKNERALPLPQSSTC
Serine/threonine-protein kinase Chk2 (Homo sapiens), sequence (O96017 whole entry): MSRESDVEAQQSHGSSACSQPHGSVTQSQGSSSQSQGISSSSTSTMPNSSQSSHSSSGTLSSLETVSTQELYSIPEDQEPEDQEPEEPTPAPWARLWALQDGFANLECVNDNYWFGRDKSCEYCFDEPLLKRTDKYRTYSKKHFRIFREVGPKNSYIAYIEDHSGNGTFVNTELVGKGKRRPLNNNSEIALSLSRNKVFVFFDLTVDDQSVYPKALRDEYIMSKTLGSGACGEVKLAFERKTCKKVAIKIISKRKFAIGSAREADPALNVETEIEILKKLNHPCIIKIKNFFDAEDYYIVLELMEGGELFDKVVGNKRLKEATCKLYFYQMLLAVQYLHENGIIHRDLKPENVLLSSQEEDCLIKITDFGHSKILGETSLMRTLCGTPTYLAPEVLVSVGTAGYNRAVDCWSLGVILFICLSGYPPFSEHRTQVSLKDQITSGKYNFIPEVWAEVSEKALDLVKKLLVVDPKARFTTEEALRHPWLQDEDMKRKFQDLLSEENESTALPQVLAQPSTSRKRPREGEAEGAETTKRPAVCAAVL

CN1CCN(CCO/N=C2/C(=C3/C(=O)Nc4ccccc43)Nc3ccccc32)CC1
active: inhibition [3] | inhibition [4] Dose-dependent effect | growth inhibition (GI) (RPMI-8226) | growth inhibition (GI) (OVCAR-3) | growth inhibition (GI) (OVCAR-4) | growth inhibition (GI) (SK-OV-3) | growth inhibition (GI) (SN12C) | growth inhibition (GI) (MDA-MB-468)
30%: Activity [1]
inactive: inhibition [2]

Reference: ChEMBL document CHEMBL4014343 (J Med Chem, 2017)
